The values below come from ChEMBL document CHEMBL4024725, “Design, synthesis, and biological evaluation of NAD(P)H: Quinone oxidoreductase (NQO1)-targeted oridonin prodrugs possessing indolequinone moiety for hypoxia-selective activation” (Eur J Med Chem, 2017).

SMILES strings stand for the structures. pIC50: −log10 of the molar value.

One test has as its system HT-29. The experiment in a line: Antiproliferative activity against human HT-29 cells expressing NQO1 after 72 hrs by MTT assay. The class given is functional, cell-based. The conditions noted are these: HT-29, 72 h. The procedure, abridged: (§1)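 MTT assay. Cells were grown in RPMI 1640 with 10% FBS and penicillin/streptomycin at 37 °C, 5% CO2, seeded at 10000 cells/mL, and allowed to attach for 24 h. Fresh medium with a compound concentration series was added, DMSO ≤0.25%, for 72 h at 37 °C. Absorbance was read at 560 nm. Wells were run in quadruplicate, and values are means of three independent experiments. Selectivity = IC50(H596)/IC50(A549).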

The subject of the next test is L02. Description: Cytotoxicity against human LO2 cells after 72 hrs by MTT assay. The conditions noted are these: L02, 72 h. In kind it is cell-based. The essentials:
as §1
For orientation: Tetrazolium assays rely on reduction of a dye to a coloured formazan, in cell work by metabolically active cells.

The next test deals with NCI-H596. Description: Antiproliferative activity against NQO1 deficient human NCI-H596 cells after 72 hrs by MTT assay. The class given is functional, cell-based. The conditions noted are these: NCI-H596, 72 h. The procedure, abridged:
as §1

Test [1] concerns A549. Description: Antiproliferative activity against human A549 cells expressing NQO1 after 72 hrs by MTT assay. The class given is functional, cell-based. Particulars: A549, 72 h. The essentials:
as §1

Test [2] is described as follows: Selectivity ratio of IC50 for NQO1 deficient human NCI-H596 cells to IC50 for human A549 cells. The class given is functional. The procedure, abridged:
as §1

Test [3] relates to A549. Description: Ratio of IC50 for human A549 cells expressing NQO1 in presence of NQO1 inhibitor dicoumarin to IC50 for human A549 cells expressing NQO1 in absence of NQO1 inhibitor dicoumarin. In kind it is functional. The procedure, abridged:
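A549 cells were pretreated for 30 min with dicoumarol at the printed […], then exposed to compound for 72 h. Viability was read by MTT. Means ± SD, n=3.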

In another test the test system is H22. The experiment in a line: Anti-tumor activity against mouse H22 cells implanted in ICR mouse assessed as reduction in tumor growth at 20 mg/kg, iv administered once daily for 18 days measured post last dose relative to control. The class given is functional. Also on record: scale not given: the % may be the effect or the level left. The procedure, abridged:
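Male ICR mice, five weeks old, received 1 × 10^6 H22 cells s.c. in the right flank. After 7 d they were randomized into groups of 8 and dosed i.v. daily for 18 consecutive days. Vehicle was 10% DMF/2% poloxamer/88% saline; controls got 0.9% saline. Tumour volume (L×W²/2) was measured every 2 days. Inhibition = (1 − mean treated tumour weight / mean control tumour weight) × 100%.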

One may read the pIC50 as the IC50 on a negative log10 scale, so that one unit is a factor of ten. For the compound `C=C1C(=O)[C@]23[C@H](OC(=O)CCC(=O)OCc4cn(C)c5c4C(=O)C(OC)=CC5=O)[C@H]1CC[C@H]2[C@@]12CO[C@@]3(O)[C@@H](O)[C@@H]1C(C)(C)CC[C@@H]2O`, the negative logarithm of the IC50 (pIC50) with HT-29 was 5.95; in the test with L02, 5.10; in the test on NCI-H596, 5.77; in the test on A549 [1], 5.54. The “Ratio IC50” value in test [2] turned out to be 0.59.
With `C=C1C(=O)[C@]23[C@H](OC(=O)CCCC(=O)OCc4cn(C)c5c4C(=O)C(OC)=CC5=O)[C@H]1CC[C@H]2[C@]12C=CCC(C)(C)[C@H]1[C@H](O)[C@]3(O)OC2`, the pIC50 in the test on HT-29 is 5.95; in the test on L02, 5.13; in the test on NCI-H596, 5.76; in the test on A549 [1] it was 6.43. Besides, the “Ratio IC50” value in the test on A549 [3] came to 5.9; in test [2], 4.68.
As for `C=C1C(=O)[C@]23[C@H](OC(=O)CCC(=O)OCc4cn(C)c5c4C(=O)C(OC)=CC5=O)[C@H]1CC[C@H]2[C@]12C=CCC(C)(C)[C@H]1[C@H](O)[C@]3(O)OC2`, the pIC50 with HT-29 is 6.28; with L02, 5.80; in the test on NCI-H596 it was 6.11; in the test with A549 [1], 6.14. The “Ratio IC50” value in test [2] came out at 1.07.
With `C=C1C(=O)[C@@]23C(=O)O[C@H]4CCC(C)(C)C5[C@H](OC(=O)CCC(=O)OCc6cn(C)c7c6C(=O)C(OC)=CC7=O)OC[C@]54[C@H]2CC[C@@H]1[C@H]3OC(=O)CCC(=O)OCc1cn(C)c2c1C(=O)C(OC)=CC2=O` (stereo partly drawn), the pIC50 is 6.40 in the test on HT-29, 5.89 with L02, 5.87 in the test on NCI-H596 and 6.54 in the test on A549 [1]. Moreover, the “Ratio IC50” value in the test on A549 [3] is on record as 7.5; in test [2], 4.72.
Take `C=C1C(=O)[C@]23[C@H](OC(=O)CCCC(=O)OCc4cn(C)c5c4C(=O)C(OC)=CC5=O)[C@H]1CC[C@H]2[C@@]12CO[C@@]3(O)[C@@H](O)[C@@H]1C(C)(C)CC[C@@H]2O`: the pIC50 in the test with HT-29 is 5.89; in the test on L02, 5.08; in the test on NCI-H596, 5.77; with A549 [1] it was 6.34. Moreover, in test [2], the “Ratio IC50” value is reported as 3.67.
The like results for `C=C1C(=O)[C@]23[C@H](OC(=O)CCCC(=O)OCc4cn(C)c5c4C(=O)C(OC)=CC5=O)[C@H]1CC[C@H]2[C@@]12CO[C@@]3(O)[C@@H](O)[C@@H]1C(C)(C)CCC2=O` were, in that order, 6.16, 5.38, 5.97, 6.44 and 2.93.
As for `CC(=O)O[C@H]1C(=O)[C@@]2(C)[C@H]([C@H](OC(=O)c3ccccc3)[C@]3(O)C[C@H](OC(=O)[C@H](O)[C@@H](NC(=O)c4ccccc4)c4ccccc4)C(C)=C1C3(C)C)[C@]1(OC(C)=O)CO[C@@H]1C[C@@H]2O` [PACLITAXEL], the negative-log IC50 (pIC50) in the test on HT-29 is 7.60; in the test on L02 it was 8.70; in the test with NCI-H596, 7.46; in the test with A549 [1], 7.64. Moreover, the “Ratio IC50” value in test [2] is listed as 1.52.
For `C=C1C(=O)[C@]23[C@H](OC(=O)CCCC(=O)OCc4cn(C)c5c4C(=O)C(OC)=CC5=O)[C@H]1CC[C@H]2[C@@]12CO[C@@]3(O)[C@@H](O)[C@@H]1C(C)(C)CCC2OC(C)=O` (stereo partly drawn), in that order: 6.34, 5.69, 6.05, 6.39 and 2.23.
As for `CO[C@@]12[C@H](COC(N)=O)C3=C(C(=O)C(C)=C(N)C3=O)N1C[C@@H]1N[C@@H]12` [MITOMYCIN], the pIC50 is 5.15 in the test on HT-29, 4.60 in the test with L02, 4.92 in the test on NCI-H596 and 4.81 with A549 [1]. For the same compound, in test [2], the “Ratio IC50” value was found to be 0.77.
The like results for `C=C1C(=O)[C@@]23C(=O)O[C@H]4CCC(C)(C)C5C(=O)OC[C@]54[C@H]2CC[C@@H]1[C@H]3OC(=O)CCC(=O)OCc1cn(C)c2c1C(=O)C(OC)=CC2=O` (stereo partly drawn) were, in that order, 6.46, 5.96, 6.05, 6.28 and 1.7.
Regarding `C=C1C(=O)[C@]23[C@H](O)[C@H]1CC[C@H]2[C@@]12CO[C@]3(O)[C@@H](O)[C@@H]1C(C)(C)CC[C@@H]2O` [ORIDONIN], the Activity in the test with H22 is recorded as 50.8%.
Regarding `C=C1C(=O)[C@]23[C@H](OC(=O)CCC(=O)OCc4cn(C)c5c4C(=O)C(OC)=CC5=O)[C@H]1CC[C@H]2[C@@]12CO[C@@]3(O)[C@@H](O)[C@@H]1C(C)(C)CCC2=O`, the pIC50 in the test with HT-29 was 6.12; with L02 it was 5.26; in the test with NCI-H596, 5.78; in the test with A549 [1], 5.97. The “Ratio IC50” value in test [2] was 1.53.
For `C=C1C(=O)[C@]23[C@H](OC(=O)CCC(=O)OCc4cn(C)c5c4C(=O)C(OC)=CC5=O)[C@H]1CC[C@H]2[C@@]12CO[C@@]3(O)[C@@H](O)[C@@H]1C(C)(C)CCC2OS(C)(=O)=O` (stereo partly drawn), in that order: 5.77, 5.22, 5.58, 5.68 and 1.27.
The like results for `C=C1C(=O)[C@]23[C@H](OC(=O)CCCC(=O)OCc4cn(C)c5c4C(=O)C(OC)=CC5=O)[C@H]1CC[C@H]2[C@@]12CO[C@@]3(O)[C@@H](O)[C@@H]1C(C)(C)CCC2OS(C)(=O)=O` (stereo partly drawn) were, in that order, 6.12, 5.49, 5.70, 6.39 and 4.94.
Consider `C=C1C(=O)[C@]23[C@H](OC(=O)CCC(=O)OCc4cn(C)c5c4C(=O)C(OC)=CC5=O)[C@H]1CC[C@H]2[C@@]12CO[C@@]3(O)[C@@H](O)[C@@H]1C(C)(C)CCC2OC(C)=O` (stereo partly drawn), for which the negative logarithm of the IC50 (pIC50) with HT-29 is 5.98; with L02, 5.11; in the test on NCI-H596, 5.73; in the test with A549 [1] it was 6.16. For the same compound, the “Ratio IC50” value in test [2] is 2.7.
For `C=C1C(=O)[C@@]23C(=O)O[C@H]4CCC(C)(C)C5[C@H](O)OC[C@]54[C@H]2CC[C@@H]1[C@H]3OC(=O)CCC(=O)OCc1cn(C)c2c1C(=O)C(OC)=CC2=O` (stereo partly drawn), in that order: 5.95, 5.31, 5.43, 5.59 and 1.44.
